The structures appear in SMILES notation. In brackets after ≈: the same amount, converted by molar mass. Activity calls are given as the source filed them. The rule behind the calls is not given here. Bounds are passed on as bounds.

The source of these data is ChEMBL document CHEMBL4411269, “Required Immunoproteasome Subunit Inhibition Profile for Anti-Inflammatory Efficacy and Clinical Candidate KZR-616 ((2 S,3 R)- N-(( S)-3-(Cyclopent-1-en-1-yl)-1-(( R)-2-methyloxiran-2-yl)-1-oxopropan-2-yl)-3-hydroxy-3-(4-methoxyphenyl)-2-(( S)-2-(2-morpholinoacetamido)propanamido)propenamide)” (J Med Chem, 2018).

Series [1] deals with T1, Proteasome subunit beta type-9 (Homo sapiens, UniProt P28065).
T1 sequence (P28065 whole entry): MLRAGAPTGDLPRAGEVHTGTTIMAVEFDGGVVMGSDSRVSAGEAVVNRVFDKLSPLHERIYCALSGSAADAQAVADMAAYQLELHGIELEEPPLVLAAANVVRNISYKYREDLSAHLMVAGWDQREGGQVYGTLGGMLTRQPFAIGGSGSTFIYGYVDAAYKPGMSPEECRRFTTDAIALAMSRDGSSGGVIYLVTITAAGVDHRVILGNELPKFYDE
The series is described as follows: Inhibition of LMP2 in human MOLT4 cells by ELISA. Type of series: cell-based. (ELISA stands for enzyme-linked immunosorbent assay.)

The target of series [2] is T2, Proteasome subunit beta type-8 (Mus musculus, UniProt P28063).
T2 sequence (P28063 whole entry): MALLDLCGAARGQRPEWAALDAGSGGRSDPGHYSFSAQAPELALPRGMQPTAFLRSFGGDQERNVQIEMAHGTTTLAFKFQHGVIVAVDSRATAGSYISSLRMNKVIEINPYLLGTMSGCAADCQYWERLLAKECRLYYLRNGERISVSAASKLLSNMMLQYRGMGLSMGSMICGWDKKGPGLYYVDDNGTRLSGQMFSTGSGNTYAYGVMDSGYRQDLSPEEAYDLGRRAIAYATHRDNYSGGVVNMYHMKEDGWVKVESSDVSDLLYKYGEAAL
The series is described as follows: Inhibition of LMP7 in mouse A20 cells by ELISA. The format is cell-based. The gist of the method: (§1)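 Mouse A20 B-cell lymphoma cell lysate (1 mg/mL, hypotonic 20 mM Tris pH 8, 5 mM EDTA) treated with serially diluted compound for 1 h at 25 °C. Then 5 μM biotinylated active-site probe for 2 h at 25 °C, guanidine denaturation and streptavidin bead capture. Subunit-specific antibody and HRP chemiluminescence, signal normalized to protein, IC50 from percent activity versus DMSO controls.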

The test system of series [3] is PBMC. The series is described as follows: Antiinflammatory activity in human PBMC assessed as reduction in anti-CD3/CD28 antibody-stimulated IFN-gamma expression at 250 nM preincubated for 1 hr followed by anti-CD3/CD28 antibody stimulation measured after 24 hrs by ELISA. Type of series: functional, cell-based. The gist of the method:
(§2)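 Healthy-donor PBMC, thawed from cryopreservation, 250 000 cells/well in RPMI 1640/5% FBS. Pretreated 1 h at 37 °C with compound alone or combined (0.1% DMSO final), washed 4 times, then stimulated 24 h with anti-CD3 and anti-CD28 antibodies. TNFα and IFNγ in supernatants by electrochemiluminescent ELISA; expressed relative to DMSO-treated controls (n = 6).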

In series [4] the target is T3, Proteasome Macropain subunit MB1 (Homo sapiens, UniProt P28074).
T3 sequence (P28074 whole entry): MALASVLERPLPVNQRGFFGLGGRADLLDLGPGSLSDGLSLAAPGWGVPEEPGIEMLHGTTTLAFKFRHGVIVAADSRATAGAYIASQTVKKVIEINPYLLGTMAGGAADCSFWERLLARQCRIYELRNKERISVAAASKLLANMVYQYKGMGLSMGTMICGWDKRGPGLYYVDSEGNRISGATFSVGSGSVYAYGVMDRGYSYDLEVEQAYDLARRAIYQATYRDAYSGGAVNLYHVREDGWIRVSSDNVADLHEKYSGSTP
The series is described as follows: Inhibition of 20S proteosome beta 5 in human MOLT4 cells by ELISA. The format is cell-based.

The target in series [5] is T4, Proteasome subunit beta type-9 (Mus musculus, UniProt P28076).
T4 sequence (P28076 whole entry): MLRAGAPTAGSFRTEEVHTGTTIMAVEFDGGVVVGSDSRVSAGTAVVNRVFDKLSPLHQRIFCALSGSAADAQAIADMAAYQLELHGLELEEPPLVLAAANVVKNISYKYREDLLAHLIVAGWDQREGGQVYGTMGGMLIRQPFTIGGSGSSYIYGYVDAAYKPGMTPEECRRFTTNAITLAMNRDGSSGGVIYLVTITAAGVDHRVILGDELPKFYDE
The series is described as follows: Inhibition of LMP2 in mouse A20 cells by ELISA. Type of series: cell-based. The essentials:
as §1

For series [6], the target named is T5, Proteasome subunit beta type-8 (Homo sapiens, UniProt P28062).
T5 sequence (P28062 whole entry): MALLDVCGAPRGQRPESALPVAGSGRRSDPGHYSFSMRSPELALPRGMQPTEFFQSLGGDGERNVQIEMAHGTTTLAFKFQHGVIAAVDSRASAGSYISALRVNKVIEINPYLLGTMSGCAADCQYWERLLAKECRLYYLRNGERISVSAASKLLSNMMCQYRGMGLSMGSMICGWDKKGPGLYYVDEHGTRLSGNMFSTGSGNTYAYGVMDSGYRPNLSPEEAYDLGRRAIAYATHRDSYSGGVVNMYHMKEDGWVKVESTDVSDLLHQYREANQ
The series is described as follows: Inhibition of LMP7 in human MOLT4 cells by ELISA. Type of series: cell-based.

The test system of series [7] is PBMC. The series is described as follows: Antiinflammatory activity in human PBMC assessed as reduction in anti-CD3/CD28 antibody-stimulated TNF-alpha expression at 250 nM preincubated for 1 hr followed by anti-CD3/CD28 antibody stimulation measured after 24 hrs by ELISA. The format is functional, cell-based. The essentials: as §2
Series [8] has as its target T6, Proteasome subunit beta type-10 (Homo sapiens, UniProt P40306).
T6 sequence (P40306 whole entry): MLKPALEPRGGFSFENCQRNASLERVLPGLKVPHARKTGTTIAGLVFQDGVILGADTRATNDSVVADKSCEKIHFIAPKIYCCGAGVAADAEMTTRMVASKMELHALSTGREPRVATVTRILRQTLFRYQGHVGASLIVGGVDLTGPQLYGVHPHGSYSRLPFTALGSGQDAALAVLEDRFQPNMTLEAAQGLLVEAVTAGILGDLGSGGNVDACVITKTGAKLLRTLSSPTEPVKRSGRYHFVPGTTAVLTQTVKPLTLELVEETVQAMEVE
The series is described as follows: Inhibition of MECL1 in human MOLT4 cells by ELISA. Type of series: cell-based.

A short description of series [9]: Solubility of the compound in phosphate buffer at pH 7.2 at 10 mg/ml after 24 hrs by HPLC-UV method. The format is physicochemical. The essentials:
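Compound shaken at a target 10 mg/mL in 50 mM potassium phosphate buffer for 24 h at 25 °C, then centrifuged at 15 000 rpm for 15 min. Supernatant diluted 100-fold in DMSO and quantified by HPLC-UV (220/254/280 nm) against a three-level DMSO standard curve, in duplicate.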

The target of series [10] is T7, Proteasome subunit beta type-5 (Mus musculus, UniProt O55234).
T7 sequence (O55234 whole entry): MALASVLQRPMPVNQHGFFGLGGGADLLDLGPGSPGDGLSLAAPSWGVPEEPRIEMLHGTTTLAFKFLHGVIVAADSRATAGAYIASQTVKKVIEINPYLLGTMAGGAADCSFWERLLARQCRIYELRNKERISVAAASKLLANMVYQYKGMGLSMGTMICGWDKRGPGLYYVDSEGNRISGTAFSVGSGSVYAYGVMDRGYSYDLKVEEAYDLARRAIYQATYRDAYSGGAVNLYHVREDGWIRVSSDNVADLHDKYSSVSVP
The series is described as follows: Inhibition of 20S proteosome beta 5 in mouse A20 cells by ELISA. Type of series: cell-based.

As to `COc1ccc([C@@H](O)[C@H](NC(=O)[C@H](C)NC(=O)CN2CCOCC2)C(=O)N[C@@H](CC2=CCCC2)C(=O)[C@@]2(C)CO2)cc1` [ZETOMIPZOMIB], the IC50 in series [1] is 0.131 µM; in series [2], 0.057 µM; in [4], 0.688 µM; in [5], 0.179 µM; in series [6] it was 0.039 µM; in series [8] it was 0.623 µM. Further, 0.483 µM corresponded to half-maximal inhibition in series [10] (IC50). In addition, the outcome with PBMC [3] and in the series with PBMC [7] was Active. Besides, in series [9], the solubility at 24 h stood at 7070 µg/mL (≈ 12100 µM).

For `Cc1ccc(CC[C@H](NC(=O)[C@H](Cc2ccccc2)NC(=O)[C@H](CC(C)C)NC(=O)CN2CCCCCC2)C(=O)[C@@]2(C)CO2)cc1`, the IC50 is greater than 25 µM in [1]; 1.92 µM in series [2]; 0.486 µM in [4]; greater than 25 µM in series [5]; 0.346 µM in series [6]; 0.071 µM in series [8]. Also, the 50% inhibitory concentration (IC50) in series [10] turned out to be 0.378 µM. In addition, the result with PBMC [3] and in the series on PBMC [7] was inactive. In series [9], this molecule gave a solubility at 24 h of 7 µg/mL (≈ 11.1 µM).

For `COc1ccc(C[C@H](NC(=O)[C@@H](C)NC(=O)[C@H]2CC[C@H](O)CC2)C(=O)N[C@@H](CC2=CCCC2)C(=O)[C@@]2(C)CO2)cc1`, the 50% inhibitory concentration (IC50) is 1.85 µM in series [1]; 0.374 µM in series [2]; 2.67 µM in series [4]; 3.96 µM in series [5]; greater than 25 µM in [8]; 2.65 µM in series [10]. Besides, the solubility at 24 h in series [9] stood at 491 µg/mL (≈ 862 µM).

The IC50 is the concentration that inhibits the measured activity by half. Higher therefore signals a need for much substance. The term solubility denotes the dissolved amount per volume that the medium holds. High values mean much dissolved substance, low ones little dissolved substance.
